The record followed here is ChEMBL document CHEMBL3227922, “Synthesis and antitumor activity of sugar-ring hydroxyl analogues of daunorubicin” (J Med Chem, 1979).

Data set [1] relates to Mus musculus. As to the kind of experiment: Toxicity in BDF1 mouse allografted with mouse B16 cells at 1 to 16 mg/kg, ip on day 5. Particulars: in vivo.
For data set [2], the system named is P388. As to the kind of experiment: Antitumor activity against mouse P388 cells allografted in CDF1 mouse assessed as tumor inhibition at 2 mg/kg, ip on days 5, 9 and 13 relative to untreated control. It is filed as functional. Particulars: route intraperitoneal. In a few lines: (§1)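 CDF₁ mice given 10⁶ P388 lymphocytic leukemia cells ip on day 0; drug ip on days 5, 9 and 13. Six mice per dose level (five for one compound). T/C % = median survival time as percent of untreated controls. Acute toxic death counted as survival under 5 days after treatment.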

For data set [3], the system named is P388. As to the kind of experiment: Antitumor activity against mouse P388 cells allografted in CDF1 mouse assessed as tumor inhibition at 4 mg/kg, ip on days 5, 9 and 13 relative to untreated control. It is filed as functional. The conditions noted are these: route intraperitoneal. In a few lines:
as §1

Data set [4] relates to B16. As to the kind of experiment: Antitumor activity against mouse B16 cells allografted in BDF1 mouse assessed as tumor inhibition at 4 mg/kg, ip on day 5 relative to untreated control. The conditions noted are these: route intraperitoneal.
Data set [5] concerns Mus musculus. As to the kind of experiment: Toxicity in CDF1 mouse allografted with mouse P388 cells assessed as survival at 1 to 16 mg/kg, ip on days 5, 9 and 13. It counts as organism-based. Also on record: dose 1-16 mg/kg, route intraperitoneal. Particulars: in vivo. In a few lines:
(§2)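 CDF1 mice were inoculated ip with 10⁶ P388 lymphocytic leukemia cells on day 0. Drug was given ip on days 5, 9 and 13, with six mice per dose level. Read-out was median survival time as percent of untreated controls (T/C). Acute toxic-drug deaths were defined as survival under 5 days after treatment injection.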

Data set [6] relates to B16. As to the kind of experiment: Antitumor activity against mouse B16 cells allografted in BDF1 mouse assessed as tumor inhibition at 2 mg/kg, ip on day 5 relative to untreated control. The conditions noted are these: route intraperitoneal.
The test system of data set [7] is P388. As to the kind of experiment: Antitumor activity against mouse P388 cells allografted in CDF1 mouse assessed as tumor inhibition at 1 mg/kg, ip on days 5, 9 and 13 relative to untreated control. Particulars: route intraperitoneal. It is filed as functional. In a few lines: as §1
The subject of data set [8] is B16. As to the kind of experiment: Antitumor activity against mouse B16 cells allografted in BDF1 mouse assessed as tumor inhibition at 8 mg/kg, ip on day 5 relative to untreated control. Particulars: route intraperitoneal.
The subject of data set [9] is P388. As to the kind of experiment: Antitumor activity against mouse P388 cells allografted in CDF1 mouse assessed as tumor inhibition at 8 mg/kg, ip on days 5, 9 and 13 relative to untreated control. Particulars: route intraperitoneal. It counts as functional. In a few lines: as §1
In data set [10] the test system is B16. As to the kind of experiment: Antitumor activity against mouse B16 cells allografted in BDF1 mouse assessed as tumor inhibition at 1 mg/kg, ip on day 5 relative to untreated control. Particulars: route intraperitoneal.
Data set [11] relates to P388. As to the kind of experiment: Antitumor activity against mouse P388 cells allografted in CDF1 mouse assessed as tumor inhibition at 16 mg/kg, ip on days 5, 9 and 13 relative to untreated control. It is filed as functional. Particulars: route intraperitoneal. In a few lines: as §1
Data set [12] concerns B16. As to the kind of experiment: Antitumor activity against mouse B16 cells allografted in BDF1 mouse assessed as tumor inhibition at 16 mg/kg, ip on day 5 relative to untreated control. Particulars: route intraperitoneal.
The test system of data set [13] is P388. As to the kind of experiment: Antitumor activity against mouse P388 cells allografted in CDF1 mouse assessed as tumor inhibition at 12.5 mg/kg, ip on days 5, 9 and 13 relative to untreated control. It is filed as functional. Particulars: route intraperitoneal. In a few lines: as §1
For data set [14], the system named is P388. As to the kind of experiment: Antitumor activity against mouse P388 cells allografted in CDF1 mouse assessed as tumor inhibition at 3.13 mg/kg, ip on days 5, 9 and 13 relative to untreated control. It is filed as functional. Particulars: route intraperitoneal. In a few lines: as §1
Data set [15] relates to P388. As to the kind of experiment: Antitumor activity against mouse P388 cells allografted in CDF1 mouse assessed as tumor inhibition at 50 mg/kg, ip on days 5, 9 and 13 relative to untreated control. The conditions noted are these: route intraperitoneal. It is filed as functional. In a few lines: as §1
The test system of data set [16] is P388. As to the kind of experiment: Antitumor activity against mouse P388 cells allografted in CDF1 mouse assessed as tumor inhibition at 6.25 mg/kg, ip on days 5, 9 and 13 relative to untreated control. It counts as functional. Particulars: route intraperitoneal. In a few lines:
as §1

Data set [17] relates to P388. As to the kind of experiment: Antitumor activity against mouse P388 cells allografted in CDF1 mouse assessed as tumor inhibition at 25 mg/kg, ip on days 5, 9 and 13 relative to untreated control. It counts as functional. Particulars: route intraperitoneal. In a few lines: as §1
Data set [18] concerns Mus musculus. As to the kind of experiment: Toxicity in CDF1 mouse allografted with mouse P388 cells assessed as survival at 3.13 to 50 mg/kg, ip on days 5, 9 and 13. It counts as organism-based. More on the design: dose 3.13-50 mg/kg, route intraperitoneal. The conditions noted are these: in vivo. In a few lines:
as §2

Data set [19] deals with Mus musculus. As to the kind of experiment: Toxicity in BDF1 mouse allografted with mouse B16 cells at 100 mg/kg, ip on day 5. The conditions noted are these: in vivo.
The subject of data set [20] is B16. As to the kind of experiment: Antitumor activity against mouse B16 cells allografted in BDF1 mouse assessed as tumor inhibition at 50 mg/kg, ip on day 5 relative to untreated control. The conditions noted are these: route intraperitoneal.
Data set [21] has as its system Mus musculus. As to the kind of experiment: Toxicity in CDF1 mouse allografted with mouse P388 cells assessed as survival at 25 to 400 mg/kg, ip on days 5, 9 and 13. It counts as organism-based. More on the design: dose 25-400 mg/kg, route intraperitoneal. The conditions noted are these: in vivo. In a few lines:
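Median survival time was expressed as percent of untreated controls (T/C). Acute toxic-drug deaths were scored as survival under 5 days after treatment injection.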

The test system of data set [22] is P388. As to the kind of experiment: Antitumor activity against mouse P388 cells allografted in CDF1 mouse assessed as tumor inhibition at 100 mg/kg, ip on days 5, 9 and 13 relative to untreated control. Particulars: route intraperitoneal. It is filed as functional. In a few lines: as §1
The subject of data set [23] is P388. As to the kind of experiment: Antitumor activity against mouse P388 cells allografted in CDF1 mouse assessed as tumor inhibition at 400 mg/kg, ip on days 5, 9 and 13 relative to untreated control. It counts as functional. Particulars: route intraperitoneal. In a few lines: as §1
The test system of data set [24] is B16. As to the kind of experiment: Antitumor activity against mouse B16 cells allografted in BDF1 mouse assessed as tumor inhibition at 25 mg/kg, ip on day 5 relative to untreated control. The conditions noted are these: route intraperitoneal.
Data set [25] deals with Mus musculus. As to the kind of experiment: Toxicity in BDF1 mouse allografted with mouse B16 cells at 200 mg/kg, ip on day 5. Particulars: in vivo.
Data set [26] concerns B16. As to the kind of experiment: Antitumor activity against mouse B16 cells allografted in BDF1 mouse assessed as tumor inhibition at 12.5 mg/kg, ip on day 5 relative to untreated control. The conditions noted are these: route intraperitoneal.
In data set [27] the test system is Mus musculus. As to the kind of experiment: Toxicity in CDF1 mouse allografted with mouse P388 cells assessed as survival at 2 to 32 mg/kg, ip on days 5, 9 and 13. It is filed as organism-based. Also on record: dose 2-32 mg/kg, route intraperitoneal. Particulars: in vivo. In a few lines: as §2
Data set [28] concerns Mus musculus. As to the kind of experiment: Toxicity in BDF1 mouse allografted with mouse B16 cells at 16 mg/kg, ip on day 5. The conditions noted are these: in vivo.
The test system of data set [29] is P388. As to the kind of experiment: Antitumor activity against mouse P388 cells allografted in CDF1 mouse assessed as tumor inhibition at 32 mg/kg, ip on days 5, 9 and 13 relative to untreated control. It counts as functional. Particulars: route intraperitoneal. In a few lines:
as §1

Data set [30] relates to P388. As to the kind of experiment: Antitumor activity against mouse P388 cells allografted in CDF1 mouse assessed as tumor inhibition at 200 mg/kg, ip on days 5, 9 and 13 relative to untreated control. It is filed as functional. The conditions noted are these: route intraperitoneal. In a few lines: as §1
Data set [31] concerns Mus musculus. As to the kind of experiment: Toxicity in CDF1 mouse allografted with mouse P388 cells assessed as survival at 12.5 to 200 mg/kg, ip on days 5, 9 and 13. It counts as organism-based. More on the design: dose 12.5-200 mg/kg, route intraperitoneal. Particulars: in vivo. In a few lines:
as §2

On to `COc1cccc2c1C(=O)c1c(O)c3c(c(O)c1C2=O)C[C@@](O)(C(=O)CO)C[C@@H]3O[C@H]1C[C@H](N)[C@H](O)[C@H](C)O1` [DOXORUBICIN], for which the Activity result with Mus musculus [1] and with Mus musculus [5] was “Non-toxic” each time. Moreover, the T/C with P388 [2] was determined as 132%; with P388 [3], 149%; with B16 [4], 132%; in the data set on B16 [6], 122%; in the data set with P388 [7], 118%; in the data set on B16 [8] it was 150%. Besides, the T/C is given as 150% with P388 [9], 118% in the data set on B16 [10], 114% in the data set with P388 [11] and 156% with B16 [12].
With `COc1cccc2c1C(=O)c1c(O)c3c(c(O)c1C2=O)C[C@@](O)(C(C)=O)C[C@@H]3O[C@@H]1C[C@H](OC(=O)c2ccc([N+](=O)[O-])cc2)[C@H](OC(=O)c2ccc([N+](=O)[O-])cc2)[C@@H](C)O1`, the T/C is 110% with P388 [13]; 101% in the data set with P388 [14]; 105% in the data set on P388 [15]; 106% in the data set with P388 [16]; 107% in the data set on P388 [17]. In the data set with Mus musculus [18], the Activity result was “Non-toxic”.
As to `COc1cccc2c1C(=O)c1c(O)c3c(c(O)c1C2=O)C[C@@](O)(C(C)=O)C[C@@H]3O[C@H]1C[C@H](O)[C@H](O)[C@H](C)O1`, the Activity entry is reported as “Toxic” with Mus musculus [19], “Non-toxic” in the data set with Mus musculus [21] and “Toxic” in the data set on Mus musculus [25]. For the same molecule, the T/C in the data set on B16 [20] is 146%; in the data set with P388 [15] it was 183%; with P388 [22], 156%; with P388 [17], 125%; with P388 [23], 89%; in the data set with B16 [24] it was 126%. Also, the T/C with B16 [26] worked out at 113%.
In the case of `COc1cccc2c1C(=O)c1c(O)c3c(c(O)c1C2=O)C[C@@](O)(C(C)=O)C[C@@H]3O[C@H]1C[C@H](N)[C@H](O)[C@H](C)O1` [DAUNORUBICIN], the T/C with P388 [2] is recorded as 116%; with P388 [3] it was 123%; with B16 [4], 96%; in the data set on B16 [6], 127%; in the data set on P388 [29], 97%; with P388 [9] it was 151%. Further, the T/C with B16 [10] and in the data set on P388 [11] was 122% in each case. The Activity entry in the data set on Mus musculus [27] was “Non-toxic”; in the data set with Mus musculus [28], “Toxic”.
With `COc1cccc2c1C(=O)c1c(O)c3c(c(O)c1C2=O)C[C@@](O)(C(C)=O)C[C@@H]3O[C@H]1C[C@H](OC(=O)c2ccc([N+](=O)[O-])cc2)[C@H](OC(=O)c2ccc([N+](=O)[O-])cc2)[C@@H](C)O1`, the T/C is 99% with P388 [13]; 98% in the data set with P388 [14]; 101% with P388 [15]; 100% in the data set on P388 [16]; 106% in the data set with P388 [17]. In addition, in the data set on Mus musculus [18], the Activity result was “Non-toxic”.
Turning to `COc1cccc2c1C(=O)c1c(O)c3c(c(O)c1C2=O)C[C@@](O)(C(C)=O)C[C@@H]3O[C@@H]1C[C@H](O)[C@H](O)[C@@H](C)O1`, the T/C in the data set on P388 [13] is recorded as 100%; in the data set with P388 [14] it was 99%; in the data set on P388 [15] it was 101%; with P388 [16], 100%; with P388 [17], 101%. Also, in the data set with Mus musculus [18], the Activity entry is reported as “Non-toxic”.
For the molecule `COc1cccc2c1C(=O)c1c(O)c3c(c(O)c1C2=O)C[C@@](O)(C(C)=O)C[C@@H]3O[C@H]1C[C@H](OC(C)=O)[C@H](OC(C)=O)[C@H](C)O1`, the T/C in the data set with P388 [13] is recorded as 100%; with P388 [15] it was 110%; with P388 [22], 155%; in the data set on P388 [30], 186%; in the data set with P388 [17], 108%. The Activity entry in the data set with Mus musculus [31] is reported as “Non-toxic”.
In the case of `COc1cccc2c1C(=O)c1c(O)c3c(c(O)c1C2=O)C[C@@](O)(C(C)=O)C[C@@H]3O[C@H]1C[C@H](O)[C@H](O)[C@@H](C)O1`, the T/C in the data set with P388 [13] amounted to 97%; in the data set with P388 [14], 100%; in the data set on P388 [15], 102%; in the data set on P388 [16], 102%; in the data set on P388 [17] it was 100%. Besides, in the data set on Mus musculus [18], the Activity result is reported as “Non-toxic”.
